Data published in article PMC3190583 (Journal of clinical pharmacology, 2010).
Like-named read-outs stand apart in the source and are kept apart here. Marks after values point to notes of the source that are not given here.

Tests used:
[1] = Single-dose pharmacokinetics of pantoprazole delayed-release tablet, study 1; assay type: in vivo, human; details: for AUC / CL/F / Cmax / Tmax / Vd/F / half-life: human, plasma, po; for tlag: study 1, 6-11 y, median (range)
[2] = Single-dose pharmacokinetics of pantoprazole delayed-release tablet, study 2; assay type: in vivo, human; details: for AUC / CL/F / Cmax / Tmax / Vd/F / half-life: human, plasma, po; for tlag: study 2, 12-16 y, median (range)
[3] = Safety and tolerability, on-treatment adverse events, study 1; assay type: in vivo, human; details: for Abdominal pain / Accidental injury / Fever / Headache / Otitis media / Upper respiratory infection: on-treatment AE; for Abdominal pain / Accidental injury / Fever / Headache / Otitis media / Upper respiratory infection / Any AE: patients (percent); for Any AE: on-treatment
Summary of the method: (§1)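 Patients randomized 1:1 to 20 or 40 mg delayed-release tablet once daily: about 28 days in study 1, at least 5 consecutive doses in study 2. On-treatment AEs were those occurring during dosing or within 48 h of the last dose. Vital signs were taken 2 h predose and 2, 8 and 12 h postdose on day 1. Physical exam and labs were done on the multiple-dose PK day. Telephone AE follow-up came 14 days after completion.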

[4] = Safety and tolerability, on-treatment adverse events, study 2; assay type: in vivo, human; details: for Abdominal pain / Accidental injury / Fever / Headache / Otitis media: on-treatment AE; for Abdominal pain / Accidental injury / Fever / Headache / Otitis media / Any AE: patients (percent); for Any AE: on-treatment
Summary of the method: as §1

[5] = adults; cited from earlier work
[6] = neonates; cited from earlier work
[7] = study 1, 20 mg once daily (n = 11)
[8] = study 1, 40 mg once daily (n = 13)
[9] = study 1, 20 or 40 mg once daily
[10] = study 1, total of both doses (n = 24)
[11] = study 2, 20 mg once daily (n = 11)
[12] = study 2, 40 mg once daily (n = 11)
[13] = study 2, 20 or 40 mg once daily
[14] = study 2, total of both doses (n = 22)

## COc1ccnc(C[S+]([O-])c2nc3ccc(OC(F)F)cc3[nH]2)c1OC (centres unmarked) [pantoprazole]
[1]; 20 mg
  AUC: 2500 ± 2100 ng·h/mL
  CL/F: 6.83 mL/min/kg
  Cmax: 1600 ± 1200 ng/mL
  Tmax: 2 h
  Vd/F: 0.43 ± 0.3 L/kg
  half-life: 48 ± 12 min
[1]; 40 mg
  AUC: 3800 ± 1800 ng·h/mL
  CL/F: 6.67 mL/min/kg
  Cmax: 2100 ± 1300 ng/mL
  Tmax: 2 h
  Vd/F: 0.4 ± 0.27 L/kg
  half-life: 42 ± 12 min
[1]; single oral 20 mg tablet, n = 10
  tlag: 1.0 (0.5, 2.0) h
[1]; single oral 40 mg tablet, n = 12
  tlag: 0.8 (0, 1.0) ^b h
[1]; study 1, all patients, 20 or 40 mg, lower limit of quantitation 10 ng/mL
  concentration of pantoprazole at 12 hours after the first dose: below the lower limit of quantitation
[2]; 20 mg
  AUC: 1300 ± 600 ng·h/mL
  CL/F: 4.67 mL/min/kg
  Cmax: 900 ± 500 ng/mL
  Tmax: 1.5 h
  Vd/F: 0.32 ± 0.22 L/kg
  half-life: 48 ± 18 min
[2]; 40 mg
  AUC: 4300 ± 3100 ng·h/mL
  CL/F: 3 mL/min/kg
  Cmax: 2200 ± 1400 ng/mL
  Tmax: 2 h
  Vd/F: 0.21 ± 0.06 L/kg
  half-life: 54 ± 18 min
[2]; single oral 20 mg tablet, n = 9
  tlag: 1.0 (0, 2.5) ^c h
[2]; single oral 40 mg tablet, n = 11
  tlag: 1.0 (0, 8) h
[3]; [7]
  Abdominal pain: 3 (27.3)
  Accidental injury: 1 (9.1)
  Fever: 1 (9.1)
  Headache: 1 (9.1)
  Otitis media: 2 (18.2)
  Upper respiratory infection: 2 (18.2)
  Any AE: 9 (81.8)
[3]; [8]
  Abdominal pain: 1 (7.7)
  Accidental injury: 1 (7.7)
  Fever: 1 (7.7)
  Headache: 2 (15.4)
  Otitis media: 0
  Upper respiratory infection: 0
  Any AE: 7 (53.8)
[3]; [9]
  ECG, QTc changes: no abnormal QTc changes
  serious AEs: no serious AEs
  severity of all AEs: mild or moderate
[3]; [10]
  Abdominal pain: 4 (16.7)
  Accidental injury: 2 (8.3)
  Fever: 2 (8.3)
  Headache: 3 (12.5)
  Otitis media: 2 (8.3)
  Upper respiratory infection: 2 (8.3)
  Any AE: 16 (66.7)
[4]; [11]
  Abdominal pain: 0
  Accidental injury: 0
  Fever: 0
  Headache: 0
  Otitis media: 0
  Any AE: 2 (18.2)
[4]; [12]
  Abdominal pain: 2 (18.2)
  Accidental injury: 0
  Fever: 1 (9.1)
  Headache: 1 (9.1)
  Otitis media: 0
  Any AE: 4 (36.4)
[4]; [13]
  ECG, QTc changes: no abnormal QTc changes
  serious AEs: no serious AEs
  severity of all AEs: mild or moderate
[4]; [14]
  Abdominal pain: 2 (9.1)
  Accidental injury: 0
  Fever: 1 (4.5)
  Headache: 1 (4.5)
  Otitis media: 0
  Any AE: 6 (27.3)
[5]
  accumulation on repeated once-daily dosing: does not result in accumulation
  half-life: approximately 1 hour
[6]
  mean CL/F: 0.22 L/h/kg
